“Also recorded” adds a separate entry of the source.
Experiments:
P4H = conditions: binds to the enzyme, not hydroxylated; ref [33]; cited from earlier work
human P4H [1] = target: T1, human P4H (Homo sapiens, UniProt P13674); assay: HPLC-based assay of P4H enzymatic activity; assay type: biochemical; conditions: for Product formation as substrate for P4H: HPLC (for Mtp also mass spectrometry), data not shown; for Substrate or Inhibitor: PEG-Gly–Tyr–Yaa–GlyOEt, 50 mM Tris–HCl pH 7.8, P4H 90 nM, α-ketoglutarate 500 μM; for Substrate or Inhibitor / kcat / Km / kcat/KM / kcat/KM relative to that of the Pro-containing peptide: HPLC-based assay; for Substrate or Inhibitor / kcat / Km / kcat/KM: 5 min, 30 °C; for kcat / Km / kcat/KM: pH 7.8, P4H 90 nM, substrate 0.05–3 mM, mean ± SE of three replicates; for kcat / Km: Michaelis–Menten fit
Method in brief: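 Human P4H from a previously reported preparation at 90 nM, in 50 mM Tris–HCl pH 7.8 with BSA 1 mg/mL, catalase 100 μg/mL, DTT 100 μM, ascorbate 2 mM, FeSO4 50 μM and α-ketoglutarate 500 μM. Started with tetrapeptide (0.05–3 mM; ethanol stock), run 5 min at 30 °C, then boiled 60 s. Triplicates. C18 HPLC; substrate:product ratio from A214; Michaelis–Menten fit.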

human P4H [2] = target: T1, human P4H; assay: [14C]CO2-release assay from [1-14C]α-ketoglutarate; assay type: biochemical; conditions: substrate at 10% of KM; duplicate
Method in brief: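 Release of [14C]CO2 from [1-14C]α-ketoglutarate. Component levels as in the HPLC assay, except P4H at 395 nM. Each peptide tested at 10% of its KM from the HPLC assay. Run in duplicate; the decarboxylation rate without peptide was subtracted. Rate (μM/min) expressed as % of the Pro-containing peptide.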

T1 sequence (P13674 18-534): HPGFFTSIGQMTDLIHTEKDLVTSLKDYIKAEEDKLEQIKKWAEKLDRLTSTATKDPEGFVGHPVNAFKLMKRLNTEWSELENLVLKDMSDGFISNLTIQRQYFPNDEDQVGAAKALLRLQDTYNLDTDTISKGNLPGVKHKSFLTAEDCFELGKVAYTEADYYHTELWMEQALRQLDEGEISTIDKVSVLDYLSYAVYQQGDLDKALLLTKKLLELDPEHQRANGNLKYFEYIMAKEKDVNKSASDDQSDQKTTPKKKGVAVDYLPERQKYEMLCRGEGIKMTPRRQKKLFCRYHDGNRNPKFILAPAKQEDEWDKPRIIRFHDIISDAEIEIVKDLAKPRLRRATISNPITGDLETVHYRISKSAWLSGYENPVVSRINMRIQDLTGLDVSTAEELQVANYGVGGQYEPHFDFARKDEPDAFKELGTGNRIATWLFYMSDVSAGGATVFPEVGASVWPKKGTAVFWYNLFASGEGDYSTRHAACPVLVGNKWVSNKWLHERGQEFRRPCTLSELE
T1 sequence (P07237 18-508 partner): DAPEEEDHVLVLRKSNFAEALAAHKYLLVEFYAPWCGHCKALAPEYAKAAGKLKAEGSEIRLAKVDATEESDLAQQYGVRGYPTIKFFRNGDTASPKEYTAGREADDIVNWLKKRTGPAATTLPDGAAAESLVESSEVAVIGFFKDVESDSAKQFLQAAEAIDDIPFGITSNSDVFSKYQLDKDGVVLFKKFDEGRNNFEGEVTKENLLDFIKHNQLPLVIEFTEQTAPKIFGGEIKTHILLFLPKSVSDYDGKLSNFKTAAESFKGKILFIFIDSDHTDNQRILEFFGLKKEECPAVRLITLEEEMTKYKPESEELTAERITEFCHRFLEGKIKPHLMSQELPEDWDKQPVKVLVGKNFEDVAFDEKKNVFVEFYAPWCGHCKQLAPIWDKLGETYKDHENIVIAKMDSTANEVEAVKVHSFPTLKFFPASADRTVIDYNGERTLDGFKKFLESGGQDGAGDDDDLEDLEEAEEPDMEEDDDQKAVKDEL

| Product formation as substrate for P4H (human P4H [1]) | Substance | Inhibition of P4H enzymatic activity (P4H) | Substrate or Inhibitor (human P4H [1]) | kcat (human P4H [1]) [s⁻¹] | Km (human P4H [1]; SEM) [µM] | kcat (human P4H [1]; SEM) [s⁻¹] | kcat/KM (human P4H [1]) | kcat/KM relative to that for dansyl-Gly–Phe–Pro–GlyOEt (human P4H [1]; comparator value from ref [18]) [fold] | % of Pro (rate of CO2 release) (human P4H [2]) [%] | kcat/KM relative to that of the Pro-containing peptide (human P4H [1]) [%] |
| --- | --- | --- | --- | --- | --- | --- | --- | --- | --- | --- |
| – | polyproline | competitive inhibitor | – | – | – | – | – | – | – | – |
| not found to be a substrate | PEG-Gly–Tyr–Kep–GlyOEt | – | neither substrates nor inhibitors; also recorded: Neither | – | – | – | – | – | – | – |
| No product was detected | Cbz-Gly–Tyr–Mtp–GlyOEt | – | Neither | – | – | – | – | – | – | – |
| – | PEG-Gly–Tyr–Pro–GlyOEt | – | Substrate | 6 | 580 ± 30 | 6 ± 0.12 | 10 ± 0.6 10^3 M^−1s^−1 | 3 | 100 | – |
| – | PEG-Gly–Tyr–Thp–GlyOEt | – | Substrate | – | 6400 ± 1400 | 7.83 ± 0.983 | 1.2 ± 0.3 10^3 M^−1s^−1 | – | 6 | 12 |

| Substance | Product formation as substrate for P4H (human P4H [1]) | Inhibition of P4H enzymatic activity (P4H) | Substrate or Inhibitor (human P4H [1]) | kcat (human P4H [1]) [s⁻¹] | Km (human P4H [1]; SEM) [µM] | kcat (human P4H [1]; SEM) [s⁻¹] | kcat/KM (human P4H [1]) | kcat/KM relative to that for dansyl-Gly–Phe–Pro–GlyOEt (human P4H [1]; comparator value from ref [18]) [fold] | % of Pro (rate of CO2 release) (human P4H [2]) [%] | kcat/KM relative to that of the Pro-containing peptide (human P4H [1]) [%] |
| --- | --- | --- | --- | --- | --- | --- | --- | --- | --- | --- |
| PEG-Gly–Tyr–flp–GlyOEt | No product formation was detected | – | Substrate | 4.17 | 1600 ± 300 | 4.17 ± 0.35 | 2.7 ± 0.5 10^3 M^−1s^−1 | – | 26 | 27 |
